Reference: the M2OR odorant receptor database

Key:
Settings in all cases: stereoisomer not certain
UniProt Q8VGX8 = target: T1, UniProt Q8VGX8
T1 sequence (whole entry): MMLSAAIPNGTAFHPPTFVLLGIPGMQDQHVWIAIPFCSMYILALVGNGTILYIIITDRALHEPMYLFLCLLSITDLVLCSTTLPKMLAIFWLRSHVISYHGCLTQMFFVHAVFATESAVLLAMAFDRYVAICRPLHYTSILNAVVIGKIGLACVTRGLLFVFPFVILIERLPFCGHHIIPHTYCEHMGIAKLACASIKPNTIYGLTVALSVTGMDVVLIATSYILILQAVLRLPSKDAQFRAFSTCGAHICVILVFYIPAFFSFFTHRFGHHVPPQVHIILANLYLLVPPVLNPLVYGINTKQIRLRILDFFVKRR
In short: (§1)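 Each entry records the cell line, G-protein, co-transfected protein and tags used. Methods varied with the source, often transient luciferase assays in mammalian cell lines. A receptor–molecule pair is called responsive (active) if the original authors judged its signal statistically different from baseline and non-responsive (inactive) otherwise.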

UniProt Q8VH18 = target: UniProt Q8VH18
UniProt Q8VH18, sequence (Q8VH18 as listed by the source): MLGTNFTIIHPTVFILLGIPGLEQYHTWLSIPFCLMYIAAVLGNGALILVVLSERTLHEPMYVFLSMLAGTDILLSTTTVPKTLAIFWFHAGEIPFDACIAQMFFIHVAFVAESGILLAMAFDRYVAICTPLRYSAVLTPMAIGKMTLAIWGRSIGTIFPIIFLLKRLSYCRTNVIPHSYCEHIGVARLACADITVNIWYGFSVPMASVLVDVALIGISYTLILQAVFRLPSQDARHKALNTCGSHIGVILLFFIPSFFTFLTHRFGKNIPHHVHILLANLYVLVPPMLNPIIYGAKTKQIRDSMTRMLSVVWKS
In short: as §1

UniProt Q924X8 = target: UniProt Q924X8
UniProt Q924X8, sequence (Q924X8 as listed by the source): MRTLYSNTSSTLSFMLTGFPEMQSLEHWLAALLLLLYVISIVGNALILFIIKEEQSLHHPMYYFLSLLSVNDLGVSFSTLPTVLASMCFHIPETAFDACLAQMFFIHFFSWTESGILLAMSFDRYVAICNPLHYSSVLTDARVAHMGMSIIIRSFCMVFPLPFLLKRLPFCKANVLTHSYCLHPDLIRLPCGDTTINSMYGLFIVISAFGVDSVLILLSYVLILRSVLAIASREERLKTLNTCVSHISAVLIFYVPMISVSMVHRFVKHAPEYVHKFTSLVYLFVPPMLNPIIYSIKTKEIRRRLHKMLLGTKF
In short: as §1

UniProt Q99NH4 = target: UniProt Q99NH4
UniProt Q99NH4, sequence (Q99NH4 as listed by the source): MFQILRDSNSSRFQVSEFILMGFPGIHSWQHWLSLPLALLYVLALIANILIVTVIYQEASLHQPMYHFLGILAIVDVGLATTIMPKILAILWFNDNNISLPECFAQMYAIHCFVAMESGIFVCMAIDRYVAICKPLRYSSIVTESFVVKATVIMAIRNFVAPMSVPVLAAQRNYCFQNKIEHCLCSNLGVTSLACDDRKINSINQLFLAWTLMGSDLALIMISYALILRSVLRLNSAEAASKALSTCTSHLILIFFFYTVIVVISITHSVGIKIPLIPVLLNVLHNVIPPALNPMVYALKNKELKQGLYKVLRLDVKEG
In short: as §1

UniProt Q9WU94 = target: UniProt Q9WU94
UniProt Q9WU94, sequence (Q9WU94 as listed by the source): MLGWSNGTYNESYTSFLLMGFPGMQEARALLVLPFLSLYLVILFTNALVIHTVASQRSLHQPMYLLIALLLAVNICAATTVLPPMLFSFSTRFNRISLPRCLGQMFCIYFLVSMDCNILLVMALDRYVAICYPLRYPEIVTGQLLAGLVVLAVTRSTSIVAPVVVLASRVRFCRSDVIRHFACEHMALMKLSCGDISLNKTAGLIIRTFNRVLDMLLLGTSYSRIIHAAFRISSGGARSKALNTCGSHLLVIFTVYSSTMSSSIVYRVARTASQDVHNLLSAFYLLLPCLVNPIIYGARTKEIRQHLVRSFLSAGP
In short: as §1

UniProt Q8VGX3 = target: T2, UniProt Q8VGX3
T2 sequence (whole entry): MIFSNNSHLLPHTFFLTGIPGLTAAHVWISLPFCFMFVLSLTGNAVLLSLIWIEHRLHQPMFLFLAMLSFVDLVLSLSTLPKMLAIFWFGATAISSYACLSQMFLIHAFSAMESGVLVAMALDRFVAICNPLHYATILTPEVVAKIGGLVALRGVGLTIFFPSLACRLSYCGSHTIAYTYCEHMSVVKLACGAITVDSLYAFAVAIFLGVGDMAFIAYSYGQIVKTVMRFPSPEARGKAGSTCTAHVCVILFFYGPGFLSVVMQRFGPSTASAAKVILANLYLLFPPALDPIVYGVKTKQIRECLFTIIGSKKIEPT
In short: as §1

UniProt Q8VGX5 = target: T3, UniProt Q8VGX5
T3 sequence (whole entry): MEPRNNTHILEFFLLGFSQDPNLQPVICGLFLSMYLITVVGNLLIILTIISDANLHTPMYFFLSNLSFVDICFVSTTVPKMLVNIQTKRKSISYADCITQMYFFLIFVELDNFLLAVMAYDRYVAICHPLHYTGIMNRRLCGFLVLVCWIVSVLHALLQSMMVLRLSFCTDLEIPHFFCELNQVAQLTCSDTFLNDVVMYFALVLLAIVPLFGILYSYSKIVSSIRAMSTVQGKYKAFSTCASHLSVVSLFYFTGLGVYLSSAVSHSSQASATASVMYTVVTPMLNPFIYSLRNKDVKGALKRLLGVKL
In short: as §1

UniProt Q8VGZ2 = target: T4, UniProt Q8VGZ2
T4 sequence (whole entry): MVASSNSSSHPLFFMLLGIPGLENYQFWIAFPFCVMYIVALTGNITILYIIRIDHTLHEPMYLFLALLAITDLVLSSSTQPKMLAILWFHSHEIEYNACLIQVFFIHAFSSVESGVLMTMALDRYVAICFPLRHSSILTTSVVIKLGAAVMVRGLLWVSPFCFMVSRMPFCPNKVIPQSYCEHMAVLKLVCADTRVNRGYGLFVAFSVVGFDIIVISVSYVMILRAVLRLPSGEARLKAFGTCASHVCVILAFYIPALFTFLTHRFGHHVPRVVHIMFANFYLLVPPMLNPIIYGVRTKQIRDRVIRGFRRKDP
In short: as §1

UniProt Q8VGZ7 = target: T5, UniProt Q8VGZ7
T5 sequence (whole entry): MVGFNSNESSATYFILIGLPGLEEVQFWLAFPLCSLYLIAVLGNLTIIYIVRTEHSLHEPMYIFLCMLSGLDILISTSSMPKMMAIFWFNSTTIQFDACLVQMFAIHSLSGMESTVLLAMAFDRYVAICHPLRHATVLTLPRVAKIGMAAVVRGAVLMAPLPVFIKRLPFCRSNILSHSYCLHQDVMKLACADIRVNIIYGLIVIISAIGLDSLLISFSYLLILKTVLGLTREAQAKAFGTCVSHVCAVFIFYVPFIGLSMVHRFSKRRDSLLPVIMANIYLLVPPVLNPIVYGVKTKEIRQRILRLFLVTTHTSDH
In short: as §1

UniProt Q8VH16 = target: T6, UniProt Q8VH16
T6 sequence (whole entry): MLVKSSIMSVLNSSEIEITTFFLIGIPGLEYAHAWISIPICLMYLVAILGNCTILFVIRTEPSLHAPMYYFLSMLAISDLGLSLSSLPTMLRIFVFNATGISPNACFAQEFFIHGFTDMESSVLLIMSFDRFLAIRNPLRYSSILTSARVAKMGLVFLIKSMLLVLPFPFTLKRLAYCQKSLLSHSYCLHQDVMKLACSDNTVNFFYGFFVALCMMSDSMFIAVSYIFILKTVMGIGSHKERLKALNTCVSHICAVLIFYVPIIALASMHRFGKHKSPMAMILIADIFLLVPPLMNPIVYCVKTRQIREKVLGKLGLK
In short: as §1

UniProt Q8VH20 = target: T7, UniProt Q8VH20
T7 sequence (whole entry): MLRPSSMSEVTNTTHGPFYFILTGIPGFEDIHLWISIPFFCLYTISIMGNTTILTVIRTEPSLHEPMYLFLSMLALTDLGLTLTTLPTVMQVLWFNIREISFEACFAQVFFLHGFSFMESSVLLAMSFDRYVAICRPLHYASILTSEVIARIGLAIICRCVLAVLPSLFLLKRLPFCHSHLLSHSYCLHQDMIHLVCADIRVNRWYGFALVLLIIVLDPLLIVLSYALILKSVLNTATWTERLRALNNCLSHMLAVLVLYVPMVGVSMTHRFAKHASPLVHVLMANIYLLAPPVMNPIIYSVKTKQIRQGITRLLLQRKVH
In short: as §1

UniProt Q8VH21 = target: T8, UniProt Q8VH21
T8 sequence (whole entry): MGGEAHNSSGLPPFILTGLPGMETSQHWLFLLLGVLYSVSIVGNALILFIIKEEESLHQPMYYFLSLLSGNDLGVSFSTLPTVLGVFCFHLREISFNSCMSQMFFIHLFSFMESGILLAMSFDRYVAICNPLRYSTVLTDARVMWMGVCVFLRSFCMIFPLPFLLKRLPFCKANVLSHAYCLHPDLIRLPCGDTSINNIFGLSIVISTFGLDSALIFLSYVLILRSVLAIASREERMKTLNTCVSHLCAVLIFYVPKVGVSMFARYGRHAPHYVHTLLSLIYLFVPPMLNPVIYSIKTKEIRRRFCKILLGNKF
In short: as §1

UniProt Q924H8 = target: T9, UniProt Q924H8
T9 sequence (whole entry): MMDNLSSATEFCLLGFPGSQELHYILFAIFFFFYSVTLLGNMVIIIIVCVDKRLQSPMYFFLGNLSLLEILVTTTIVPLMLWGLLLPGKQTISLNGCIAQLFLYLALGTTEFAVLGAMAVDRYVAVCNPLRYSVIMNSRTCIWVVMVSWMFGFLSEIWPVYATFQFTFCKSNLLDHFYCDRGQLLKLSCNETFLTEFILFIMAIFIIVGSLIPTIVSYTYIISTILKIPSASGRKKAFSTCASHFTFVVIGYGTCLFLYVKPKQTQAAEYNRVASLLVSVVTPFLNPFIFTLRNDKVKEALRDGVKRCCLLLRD
In short: as §1

UniProt Q920P1 = target: T10, UniProt Q920P1
T10 sequence (whole entry): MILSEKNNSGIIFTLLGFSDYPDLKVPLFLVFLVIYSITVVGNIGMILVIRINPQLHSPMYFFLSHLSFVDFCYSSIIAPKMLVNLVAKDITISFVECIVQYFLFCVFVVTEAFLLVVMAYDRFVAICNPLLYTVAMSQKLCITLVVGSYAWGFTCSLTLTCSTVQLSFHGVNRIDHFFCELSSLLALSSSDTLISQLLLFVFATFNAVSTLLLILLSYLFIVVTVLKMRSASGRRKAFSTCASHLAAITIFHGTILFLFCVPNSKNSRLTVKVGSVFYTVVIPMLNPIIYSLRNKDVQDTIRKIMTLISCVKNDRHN
In short: as §1

UniProt Q920P2 = target: T11, UniProt Q920P2
T11 sequence (whole entry): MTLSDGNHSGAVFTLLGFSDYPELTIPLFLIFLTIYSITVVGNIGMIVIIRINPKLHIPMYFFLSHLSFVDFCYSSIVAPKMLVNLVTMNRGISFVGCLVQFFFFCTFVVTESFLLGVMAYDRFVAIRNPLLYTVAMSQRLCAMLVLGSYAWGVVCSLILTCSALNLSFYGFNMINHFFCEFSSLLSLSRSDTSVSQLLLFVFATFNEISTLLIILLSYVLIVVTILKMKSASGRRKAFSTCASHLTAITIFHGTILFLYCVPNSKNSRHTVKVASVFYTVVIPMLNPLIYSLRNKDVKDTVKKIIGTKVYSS
In short: as §1

Measured: odorant receptor agonist call

O=C(O)CCCCCCCBr
inactive: UniProt Q9WU94
active: UniProt Q8VGX8 | UniProt Q8VH18 | UniProt Q924X8 | UniProt Q99NH4

O=CC=Cc1ccccc1
inactive: UniProt Q8VGX3 | UniProt Q8VGX5 | UniProt Q8VGZ2 | UniProt Q8VGZ7 | UniProt Q8VH16 | UniProt Q8VH20 | UniProt Q8VH21 | UniProt Q924H8

O=Cc1ccc2c(c1)OCO2
active: UniProt Q8VGX5
not listed: UniProt Q8VGX8 | UniProt Q8VH18 | UniProt Q924X8 | UniProt Q99NH4 | UniProt Q9WU94
inactive: all other assays above

Oc1ccccc1Br
inactive: UniProt Q8VGX3 | UniProt Q8VGX5 | UniProt Q8VGZ2 | UniProt Q8VGZ7 | UniProt Q8VH16 | UniProt Q8VH20 | UniProt Q8VH21 | UniProt Q924H8

CSSC
inactive: UniProt Q8VGX3 | UniProt Q8VGX5 | UniProt Q8VGZ2 | UniProt Q8VGZ7 | UniProt Q8VH16 | UniProt Q8VH20 | UniProt Q8VH21 | UniProt Q924H8
